Experiments:
MDA-MB-468 = assay: Cytotoxicity against human MDA-MB-468 cells assessed as cell growth at 10^-5 M after 48 hrs by SRB assay; assay type: functional; conditions: MDA-MB-468, 48 h, read-out: Activity
Method in brief: (§1)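 NCI 60-cell-line primary one-dose screen across nine tumour subpanels. Compound added at a single concentration of 10^-5 M and cultures incubated 48 h. Endpoint was sulforhodamine B protein staining read spectrophotometrically, with growth expressed as percent of untreated control cells.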

MCF7 = assay: Cytotoxicity against human MCF7 cells assessed as cell growth at 10^-5 M after 48 hrs by SRB assay; assay type: functional; conditions: MCF7, 48 h, read-out: Activity; method in brief: as §1
PC-3 = assay: Cytotoxicity against human PC3 cells assessed as cell growth at 10^-5 M after 48 hrs by SRB assay; assay type: functional; conditions: PC-3, 48 h, read-out: Activity; method in brief: as §1
TK-10 = assay: Cytotoxicity against human TK10 cells assessed as cell growth at 10^-5 M after 48 hrs by SRB assay; assay type: functional; conditions: TK-10, 48 h, read-out: Activity
Method in brief: (§2)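 NCI-60 one-dose screen across nine tumour subpanels. Each agent added once at 10^-5 M, cultures incubated 48 h. Endpoint is sulforhodamine B protein staining read spectrophotometrically. Output is percent growth of treated cells relative to untreated controls.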

RXF 393 = assay: Cytotoxicity against human RXF393 cells assessed as cell growth at 10^-5 M after 48 hrs by SRB assay; assay type: functional; conditions: RXF 393, 48 h, read-out: Activity; method in brief: as §1
IGROV-1 = assay: Cytotoxicity against human IGROV1 cells assessed as cell growth at 10^-5 M after 48 hrs by SRB assay; assay type: functional; conditions: IGROV-1, 48 h, read-out: Activity; method in brief: as §1
NCI-H23 = assay: Cytotoxicity against human NCI-H23 cells assessed as cell growth at 10^-5 M after 48 hrs by SRB assay; assay type: functional; conditions: NCI-H23, 48 h, read-out: Activity; method in brief: as §1
NCI-H322M = assay: Cytotoxicity against human NCI-H322M cells assessed as cell growth at 10^-5 M after 48 hrs by SRB assay; assay type: functional; conditions: read-out: Activity; method in brief: as §1
SR = assay: Cytotoxicity against human SR cells assessed as cell growth at 10^-5 M after 48 hrs by SRB assay; assay type: functional; conditions: read-out: Activity; method in brief: as §2
K562 = assay: Cytotoxicity against human K562 cells assessed as cell growth at 10^-5 M after 48 hrs by SRB assay; assay type: functional; conditions: K562, 48 h, read-out: Activity; method in brief: as §1
Rattus norvegicus = assay: Gastrointestinal toxicity in albino rat assessed as histopathological analysis at 0.28 mmol/kg, po using haematoxylin and eosin staining by light microscopic analysis; assay type: organism-based; conditions: in vivo
Method in brief: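 Adult male albino rats (120–140 g, Minia University), groups of four, fasted 24 h with water allowed. Oral dose 0.28 mmol/kg suspended in 0.5% aqueous CMC; vehicle-only controls. Gastric sections dewaxed, stained with haematoxylin 5–7 min, differentiated in 1% HCl/70% alcohol, counterstained with 1% eosin 10 min. Cleared in xylene, mounted, examined by light microscopy at ×400.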

Row | Structure (SMILES) | growth at 10 µM (MDA-MB-468) [%] | growth at 10 µM (MCF7) [%] | growth at 10 µM (PC-3) [%] | growth at 10 µM (TK-10) [%] | growth at 10 µM (RXF 393) [%] | growth at 10 µM (IGROV-1) [%] | growth at 10 µM (NCI-H23) [%] | growth at 10 µM (NCI-H322M) [%] | growth at 10 µM (SR) [%] | growth at 10 µM (K562) [%] | Activity (Rattus norvegicus)
1 | CCn1c(SC/C(=N/O)c2ccccc2)nnc1-c1ccc(OC)c(OC)c1 | 111 | 118 | 101 | 106 | 114 | 106 | 102 | 99.4 | 95.4 | 93.4 | Non-toxic
2 | O/N=C(/CSc1nnc(-c2ccccc2)n1-c1ccccc1)c1ccccc1 | 93 | 129 | 82.8 | – | 108 | 108 | 103 | – | 92.8 | 74.6 | –
3 | COc1ccc(-c2nnc(SC/C(=N/O)c3ccccc3)n2-c2ccccc2)cc1 | 96.5 | 104 | 86.4 | 113 | 108 | 101 | 106 | 102 | 75.9 | 82.1 | –
4 | COc1ccc(-c2nnc(SC/C(=N/O)c3ccccc3)n2-c2ccccc2)cc1OC | 107 | 100 | 91.6 | 123 | 102 | 106 | 98 | 103 | 85.1 | 88.7 | –
5 | COc1cc(-c2nnc(SC/C(=N/O)c3ccccc3)n2-c2ccccc2)cc(OC)c1OC | 119 | 101 | 92.1 | 116 | 105 | 99 | 92.5 | 104 | 74.8 | 85.2 | –
6 | C=CCn1c(SC/C(=N\O)c2ccccc2)nnc1-c1ccc(OC)c(OC)c1 | 105 | 105 | 96.5 | 112 | 117 | 97.6 | 91.5 | 96.6 | 109 | 90.8 | –
7 | CCn1c(SC/C(=N/O)c2ccccc2)nnc1-c1ccccc1 | 108 | 112 | 81.2 | – | 117 | 106 | 103 | – | 94.8 | 86 | –
